Measurements from different studies.
Protocols differ between the studies behind these lines.
Target: Calcium/calmodulin-dependent protein kinase type 1D (CAMK1D, Homo sapiens, UniProt Q8IU85)

Cn1cc(-c2cc(F)cc(N3CCn4c(cc5c4CCCC5)C3=O)c2CO)cc(Nc2ccc(N3CCN(C4COC4)CC3)cn2)c1=O has an inhibition of 15% (enzyme activity, inhibitor; 0.1 µM).
CC(C)(C)c1cc(C=C(C#N)C#N)cc(Br)c1O has a remaining activity of 111% (enzyme activity, inhibitor; 0.5 µM).
Cn1cncc1[C@](O)(COc1ccc(C#N)cc1-c1ccc(OC(F)(F)F)cc1)c1ccc(C#N)cc1 gave a remaining binding of 100% (cell-free assay, competition with immobilised ligand; 1 µM).
For Cc1nn(C)cc1-c1nc2c(N3CCN(Cc4ccc(Cl)cc4)CC3)c(Cl)cnc2[nH]1, the remaining binding was 100% (binding, competition with immobilised ligand; 1 µM).
N#CC1(c2ccccn2)CCN(Cc2cc(C(=O)O)c(=O)n3ccccc23)CC1 gave a remaining binding of 100% (cell-free assay, competition with immobilised ligand; 1 µM).
The remaining binding of Nc1ncc(-c2nc(N3CCOCC3)nc(N3CCOCC3)n2)c(C(F)F)n1 is reported as 100% (binding, competition with immobilised ligand; 10 µM).
COc1ncccc1-c1cnn2ccc(N3CCN(C(=O)OC(C)C)CC3)nc12 gave a remaining binding of 100% (binding, competition with immobilised ligand; 1 µM).
With O=c1[nH]c2ccccc2n1C1CCN(Cc2ccc(-c3[nH]c4cc5ncnc5cc4nc3-c3ccccc3)cc2)CC1 the remaining signal was 107% (cell-free assay; 0.5 µM).
